Data on one molecule can be found in PubChem BioAssay AID439 (The Scripps Research Institute Molecular Screening Center, 2006).

This assay concerns the target Sphingosine 1-phosphate receptor 3 (Homo sapiens) (UniProt Q99500). The assay can be described thus: S1P3 receptor activation, EC50 – cell-based, NFAT-BLA reporter, dose response (AID 439). The note with it: S1P3 NFAT-beta-lactamase reporter cells, FRET ratio. The method in brief: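 Assay system: CHO cells stably expressing human S1P3, G-alpha-16, NFAT-beta-lactamase reporter; timing: 4 h compound treatment, 37 °C; technique: beta-lactamase FRET, 460 nm versus 535 nm emission ratio; evaluation: EC50 from four-parameter fit, activity relative to 1 µM S1P; replicates: triplicate wells per compound concentration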

The source made the active and inactive calls.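 How the source made its calls: active means compounds with EC50 at or below 10 micromolar; inactive means EC50 above 10 micromolar.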

Sphingosine 1-phosphate receptor 3 (Homo sapiens), sequence (Q99500 whole entry, looked up): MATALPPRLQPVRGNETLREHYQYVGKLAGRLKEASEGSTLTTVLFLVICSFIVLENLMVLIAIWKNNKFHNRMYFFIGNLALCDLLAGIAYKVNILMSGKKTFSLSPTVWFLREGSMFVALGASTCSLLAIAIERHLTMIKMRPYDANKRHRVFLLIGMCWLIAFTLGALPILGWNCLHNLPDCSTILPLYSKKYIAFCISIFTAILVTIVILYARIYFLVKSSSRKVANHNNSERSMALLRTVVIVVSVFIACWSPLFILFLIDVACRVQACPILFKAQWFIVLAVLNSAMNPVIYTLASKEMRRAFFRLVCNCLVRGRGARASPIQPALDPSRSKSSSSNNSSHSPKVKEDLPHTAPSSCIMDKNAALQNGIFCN

As for `CCOC(=O)C1=C(N)OC2=C(C(=O)CCC2)C1c1ccccc1OCC` (stereo unspecified), the EC50 result was “inactive”.
